Measurements from ChEMBL document CHEMBL1148285, “Pyridinium cationic lipids in gene delivery: a structure-activity correlation study” (J Med Chem, 2004).

The compounds below were run on NCI-H23 (assay: Transfection efficiency in NCI-H23 lung cancer cell line was determined.). Conditions: Homo sapiens.
Type: functional, cell-based
How it was run: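 Cationic lipid/cholesterol 1:1 liposomes hydrated in PBS and bath-sonicated (twice 15 min, 65–68 °C; DOTAP/Chol at 37 °C). Lipoplexes with pGL3 (SV40-luciferase) at 2:1 charge ratio, 30 min at 22 °C in Optimem. NCI-H23 cells in RPMI 1640/10% FBS, 20 000 cells/well seeded 24 h before. Exposed 1 h, then medium added for 24 h. Lysate luciferase measured by luminometer, protein by BCA. Triplicate or quadruplicate, mean ± 1 SD.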

**Q.** How did the Activity turn out when `CCCCCCCCCCCCCCCCCC(=O)Oc1ccc(CC[n+]2c(C)cc(C)cc2C)cc1OC(=O)CCCCCCCCCCCCCCCCC` was run?
**A.** Its Activity is “A”.

**Q.** How did the Activity turn out when `CCCCCCCCCCCCCCCC(=O)OCC(COC(=O)CCCCCCCCCCCCCCC)[n+]1c(C)cc(C)cc1C` was run?
**A.** The Activity was “A”.

**Q.** `CCCCCCCCCCCC(=O)Oc1ccc(CC[n+]2c(C)cc(C)cc2C)cc1OC(=O)CCCCCCCCCCC` was tested. Which Activity did it give?
**A.** The Activity was “A”.

**Q.** Which Activity does the source give for `CCCCCCCC(=O)Oc1ccc(CC[n+]2c(C)cc(C)cc2C)cc1OC(=O)CCCCCCC` here?
**A.** Its Activity is “A”.

**Q.** For `CCCCCCCCCC(=O)Oc1ccc(CC[n+]2c(C)cc(C)cc2C)cc1OC(=O)CCCCCCCCC`, which Activity is on record?
**A.** The Activity was “A”.

**Q.** How did the Activity turn out when `CCCCCCCCCCCC(=O)OCC(COC(=O)CCCCCCCCCCC)[n+]1c(C)cc(C)cc1C` was run?
**A.** Its Activity is “A”.

**Q.** How did the Activity turn out when `CCCCCCCCCCCCCCCCCC(=O)OCC(COC(=O)CCCCCCCCCCCCCCCCC)[n+]1c(C)cc(C)cc1C` was run?
**A.** Its Activity is “A”.

**Q.** With `CCCCCCCCCCCCCCCC(=O)Oc1ccc(CC[n+]2c(C)cc(C)cc2C)cc1OC(=O)CCCCCCCCCCCCCCC` as the compound, how does the Activity read?
**A.** Its Activity is “A”.

**Q.** `CCCCCCCCCCCCCC(=O)Oc1ccc(CC[n+]2c(C)cc(C)cc2C)cc1OC(=O)CCCCCCCCCCCCC` was tested. Which Activity did it give?
**A.** Its Activity is “A”.

**Q.** Which Activity does the source give for `CCCCCCCCCCCCCC(=O)OCC(COC(=O)CCCCCCCCCCCCC)[n+]1c(C)cc(C)cc1C` here?
**A.** Its Activity is “A”.
